“And” between values parts separate entries of the source, which are not always exact repeats. Identical values can stand only once. Values belong to the compound of their own block, whether it stands above or below them. The source made the active and inactive calls. The rule behind the calls is not given here. Peptide text beside a SMILES is read from it.
Key:
[1] = Binding affinity to beta sheet of tryptophan Zip4 polypeptide W916A mutant by circular dichroism spectroscopy
How it was run: (§1)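 CD spectra recorded at 25 °C in 10 mM sodium phosphate pH 7.0 with no competing dithiols. Protein at 10 μM (aPP, Zip4) or 20 μM (GCN4, Jun); unmodified peptides and their FlAsH complexes. Three wavelength scans at 50 nm min-1 averaged, buffer-only background subtracted.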

[2] = Binding affinity to tryptophan Zip4 polypeptide W916A mutant containing bipartite tetracysteine motif
How it was run: (§2)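 Fluorescence titration: 25 nM FlAsH or ReAsH titrated with increasing synthetic peptide or protein domain in 100 mM Tris-HCl pH 7.8 with 3.5 mM TCEP, 1 mM EDT, 1 mM EDTA. Emission read at 530 ± 12.5 nm (FlAsH) or 630 ± 17.5 nm (ReAsH) after reaching equilibrium, tracked over time. Apparent Kd taken from intensity versus concentration. Points are means of ≥3 independent titrations ± s.d.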

[3] = Binding affinity to avian pancreatic polypeptide F24/Y31P mutant; how it was run: as §2
[4] = Binding affinity to alpha helix of avian pancreatic polypeptide F24/Y31P mutant by circular dichroism spectroscopy; how it was run: as §1
[5] = Binding affinity to beta sheet structure of tryptophan Zip4 polypeptide by circular dichroism spectroscopy; how it was run: as §1
[6] = Binding affinity to tryptophan Zip4 polypeptide containing bipartite tetracysteine motif at 25 nM; how it was run: as §2
[7] = Binding affinity to tryptophan Zip4 polypeptide containing bipartite tetracysteine motif at 100 nM
[8] = Binding affinity to tryptophan Zip4 polypeptide containing bipartite tetracysteine motif; how it was run: as §2
[9] = Binding affinity to c-Jun L20P mutant at 25 degC by circular dichroism spectroscopy
[10] = Binding affinity to c-Jun homodimer L20P mutant containing bipartite tetracysteine motif; how it was run: as §2
[11] = Binding affinity to alpha helix of avian pancreatic polypeptide F24P mutant by circular dichroism spectroscopy; how it was run: as §1
[12] = Binding affinity to avian pancreatic polypeptide F24P mutant; how it was run: as §2
HeLa [13] = assay: Binding affinity to eGFP-tagged avian pancreatic polypeptide F24P mutant expressed in human HeLa cells at 100 uM after 30 mins by FRET assay; type: cell-based
HeLa [14] = assay: Binding affinity to eGFP-tagged avian pancreatic polypeptide F24P mutant expressed in human HeLa cells by flow cytometry; type: cell-based
How it was run: (§3)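 Live HeLa cells transiently expressing eGFP fusions (aPP C-terminal or GCN4 N-terminal to eGFP) or eGFP alone. Stained 30 min with 500 nM ReAsH-EDT2 plus 100 μM EDT in phenol red-free, serum-free DMEM with 2 mM L-glutamine. PBS wash, then 0.75 mM BAL 30 min. Cells trypsinized and run by flow cytometry: eGFP 488 nm laser, 530 ± 15 nm; ReAsH 568 nm laser, 610 ± 10 nm. Mean ReAsH intensity plotted per log unit of eGFP.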

HeLa [15] = assay: Binding affinity to eGFP-tagged avian pancreatic polypeptide F24P mutant expressed in human HeLa cells at 500 nM after 10 hrs by FRET assay; type: cell-based
HeLa [16] = assay: Binding affinity to eGFP-tagged avian pancreatic polypeptide expressed in human HeLa cells at 500 nM after 10 hrs by FRET assay; type: cell-based
HeLa [17] = assay: Binding affinity to eGFP-tagged avian pancreatic polypeptide expressed in human HeLa cells by flow cytometry; type: cell-based; how it was run: as §3
[18] = Binding affinity to alpha helix of avian pancreatic polypeptide by circular dichroism spectroscopy; how it was run: as §1
HeLa [19] = assay: Binding affinity to eGFP-tagged avian pancreatic polypeptide expressed in human HeLa cells at 100 uM after 30 mins by FRET assay; type: cell-based
[20] = Binding affinity to avian pancreatic polypeptide containing bipartite tetracysteine motif at 25 nM; how it was run: as §2
[21] = Binding affinity to avian pancreatic polypeptide containing bipartite tetracysteine motif at 100 nM; conditions: filed as agonist
[22] = Binding affinity to avian pancreatic polypeptide containing bipartite tetracysteine motif; how it was run: as §2

Compound: CSCC[C@H](NC(=O)[C@H](CS)NC(=O)[C@H](CS)NC(=O)[C@@H](NC(=O)[C@H](Cc1c[nH]c2ccccc12)NC(=O)[C@@H](NC(=O)[C@H](C)NC(=O)[C@@H](NC(=O)[C@H](CCCCN)NC(=O)[C@@H](NC(=O)[C@H](C)NC(=O)[C@H](CC(=O)O)NC(=O)[C@H](CC(=O)O)NC(=O)[C@H](C)NC(=O)[C@@H](NC(=O)[C@H](Cc1c[nH]c2ccccc12)NC(=O)[C@H](CCC(=O)O)NC(=O)[C@H](CS)NC(=O)[C@H](CS)NC(=O)[C@H](CC(N)=O)NC(=O)[C@H](CC(C)C)NC(=O)[C@H](Cc1ccccc1)NC(C)=O)[C@@H](C)O)[C@@H](C)O)[C@@H](C)O)[C@@H](C)O)[C@@H](C)O)C(=O)N[C@@H](CCC(=O)O)C(=O)N1CCC[C@H]1C(N)=O (Ac-FLNCCEWTADDATKTATWTCCMEP-NH2)
Activity [1]: inactive
Kapp [2]: 38 µM and 13 µM

Compound: CC[C@H](C)[C@H](NC(=O)[C@H](CC(C)C)NC(=O)[C@H](CC(=O)O)NC(=O)[C@H](CCC(=O)O)NC(=O)[C@@H](NC(=O)[C@@H]1CCCN1C(=O)[C@H](C)NC(=O)[C@H](CC(=O)O)NC(=O)[C@H](CC(=O)O)NC(=O)CNC(=O)[C@@H]1CCCN1C(=O)[C@H](Cc1ccc(O)cc1)NC(=O)[C@@H](NC(=O)[C@@H]1CCCN1C(=O)[C@H](CCC(N)=O)NC(=O)[C@H](CO)NC(=O)[C@@H]1CCCN1C(=O)[C@H](CS)NC(=O)[C@H](CS)NC(=O)[C@H](CC(N)=O)NC(=O)[C@H](CC(C)C)NC(=O)[C@H](Cc1ccccc1)NC(C)=O)[C@H](C)O)C(C)C)C(=O)N[C@@H](CCCNC(=N)N)C(=O)N1CCC[C@H]1C(=O)N[C@@H](Cc1ccc(O)cc1)C(=O)N[C@@H](CC(=O)O)C(=O)N[C@@H](CC(N)=O)C(=O)N[C@@H](CC(C)C)C(=O)N[C@@H](CCC(N)=O)C(=O)N[C@@H](CCC(N)=O)C(=O)N1CCC[C@H]1C(=O)N[C@@H](CC(C)C)C(=O)N[C@@H](CC(N)=O)C(=O)N[C@H](C(=O)N[C@@H](CS)C(=O)N[C@@H](CS)C(=O)N[C@@H](CCSC)C(=O)N[C@@H](CCC(=O)O)C(=O)N1CCC[C@H]1C(N)=O)C(C)C
Kapp [3]: 65 µM and 72 µM
Activity [4]: inactive

Compound: CSCC[C@H](NC(=O)[C@H](CS)NC(=O)[C@H](CS)NC(=O)[C@@H](NC(=O)[C@H](Cc1c[nH]c2ccccc12)NC(=O)[C@@H](NC(=O)[C@H](Cc1c[nH]c2ccccc12)NC(=O)[C@@H](NC(=O)[C@H](CCCCN)NC(=O)[C@@H](NC(=O)[C@H](C)NC(=O)[C@H](CC(=O)O)NC(=O)[C@H](CC(=O)O)NC(=O)[C@H](Cc1c[nH]c2ccccc12)NC(=O)[C@@H](NC(=O)[C@H](Cc1c[nH]c2ccccc12)NC(=O)[C@H](CCC(=O)O)NC(=O)[C@H](CS)NC(=O)[C@H](CS)NC(=O)[C@H](CC(N)=O)NC(=O)[C@H](CC(C)C)NC(=O)[C@H](Cc1ccccc1)NC(C)=O)[C@@H](C)O)[C@@H](C)O)[C@@H](C)O)[C@@H](C)O)[C@@H](C)O)C(=O)N[C@@H](CCC(=O)O)C(=O)N1CCC[C@H]1C(N)=O (Ac-FLNCCEWTWDDATKTWTWTCCMEP-NH2)
Activity [5]: inactive
Activity [6]: Active
Activity [7]: Active
Kapp [8]: 0.62 µM and 0.38 µM

Further lines, with some results ahead:

Activity [9]: inactive
Kapp [10]: > 111 µM
Compound: CC[C@H](C)[C@H](NC(=O)[C@H](CCCNC(=N)N)NC(=O)[C@H](Cc1c[nH]c2ccccc12)NC(C)=O)C(=O)N[C@@H](C)C(=O)N[C@@H](CCCNC(=N)N)C(=O)N[C@@H](CC(C)C)C(=O)N[C@@H](CCC(=O)O)C(=O)N[C@@H](CCC(=O)O)C(=O)N[C@@H](CCCCN)C(=O)N[C@H](C(=O)N[C@@H](CCCCN)C(=O)N[C@H](C(=O)N[C@@H](CC(C)C)C(=O)N[C@@H](CCCCN)C(=O)N[C@@H](C)C(=O)N[C@@H](CCC(N)=O)C(=O)N[C@@H](CC(N)=O)C(=O)N[C@@H](CO)C(=O)N[C@@H](CCC(=O)O)C(=O)N1CCC[C@H]1C(=O)N[C@@H](C)C(=O)N[C@@H](CO)C(=O)N[C@H](C(=O)N[C@@H](C)C(=O)N[C@@H](CC(N)=O)C(=O)N[C@@H](CCSC)C(=O)N[C@@H](CC(C)C)C(=O)N[C@@H](CCCNC(=N)N)C(=O)N[C@@H](CCC(=O)O)C(=O)N[C@@H](CCC(N)=O)C(=O)N[C@H](C(=O)N[C@@H](C)C(=O)N[C@@H](CCC(N)=O)C(=O)N[C@@H](CC(C)C)C(=O)N[C@@H](CCCCN)C(=O)N[C@@H](CCC(N)=O)C(=O)N[C@@H](CCCCN)C(=O)N[C@H](C(=O)N[C@@H](CS)C(=O)N[C@@H](CS)C(N)=O)C(C)C)C(C)C)[C@@H](C)O)[C@@H](C)O)C(C)C (Ac-WRIARLEEKVKTLKAQNSEPASTANMLREQVAQLKQKVCC-NH2)

Activity [11]: inactive
Kapp [12]: 27 µM and 22 µM
Compound: CC[C@H](C)[C@H](NC(=O)[C@H](CC(C)C)NC(=O)[C@H](CC(=O)O)NC(=O)[C@H](CCC(=O)O)NC(=O)[C@@H](NC(=O)[C@@H]1CCCN1C(=O)[C@H](C)NC(=O)[C@H](CC(=O)O)NC(=O)[C@H](CC(=O)O)NC(=O)CNC(=O)[C@@H]1CCCN1C(=O)[C@H](Cc1ccc(O)cc1)NC(=O)[C@@H](NC(=O)[C@@H]1CCCN1C(=O)[C@H](CCC(N)=O)NC(=O)[C@H](CO)NC(=O)[C@@H]1CCCN1C(=O)[C@H](CS)NC(=O)[C@H](CS)NC(=O)[C@H](CC(N)=O)NC(=O)[C@H](CC(C)C)NC(=O)[C@H](Cc1ccccc1)NC(C)=O)[C@H](C)O)C(C)C)C(=O)N[C@@H](CCCNC(=N)N)C(=O)N1CCC[C@H]1C(=O)N[C@@H](Cc1ccc(O)cc1)C(=O)N[C@@H](CC(=O)O)C(=O)N[C@@H](CC(N)=O)C(=O)N[C@@H](CC(C)C)C(=O)N[C@@H](CCC(N)=O)C(=O)N[C@@H](CCC(N)=O)C(=O)N[C@@H](Cc1ccc(O)cc1)C(=O)N[C@@H](CC(C)C)C(=O)N[C@@H](CC(N)=O)C(=O)N[C@H](C(=O)N[C@@H](CS)C(=O)N[C@@H](CS)C(=O)N[C@@H](CCSC)C(=O)N[C@@H](CCC(=O)O)C(=O)N1CCC[C@H]1C(N)=O)C(C)C
Activity (HeLa [13]): Active
Activity (HeLa [14]): Active
Activity (HeLa [15]): inactive

Activity [18]: inactive
Activity [20]: Active
Activity [21]: Agonist
Kapp [22]: 5.8 µM and 3.4 µM
Compound: CC[C@H](C)[C@H](NC(=O)[C@H](CC(C)C)NC(=O)[C@H](CC(=O)O)NC(=O)[C@H](CCC(=O)O)NC(=O)[C@@H](NC(=O)[C@@H]1CCCN1C(=O)[C@H](C)NC(=O)[C@H](CC(=O)O)NC(=O)[C@H](CC(=O)O)NC(=O)CNC(=O)[C@@H]1CCCN1C(=O)[C@H](Cc1ccc(O)cc1)NC(=O)[C@@H](NC(=O)[C@@H]1CCCN1C(=O)[C@H](CCC(N)=O)NC(=O)[C@H](CO)NC(=O)[C@@H]1CCCN1C(=O)[C@H](CS)NC(=O)[C@H](CS)NC(=O)[C@H](CC(N)=O)NC(=O)[C@H](CC(C)C)NC(=O)[C@H](Cc1ccccc1)NC(C)=O)[C@H](C)O)C(C)C)C(=O)N[C@@H](CCCNC(=N)N)C(=O)N[C@@H](Cc1ccccc1)C(=O)N[C@@H](Cc1ccc(O)cc1)C(=O)N[C@@H](CC(=O)O)C(=O)N[C@@H](CC(N)=O)C(=O)N[C@@H](CC(C)C)C(=O)N[C@@H](CCC(N)=O)C(=O)N[C@@H](CCC(N)=O)C(=O)N[C@@H](Cc1ccc(O)cc1)C(=O)N[C@@H](CC(C)C)C(=O)N[C@@H](CC(N)=O)C(=O)N[C@H](C(=O)N[C@@H](CS)C(=O)N[C@@H](CS)C(=O)N[C@@H](CCSC)C(=O)N[C@@H](CCC(=O)O)C(=O)N1CCC[C@H]1C(N)=O)C(C)C
Activity (HeLa [16]): Active
Activity (HeLa [17]): Active
Activity (HeLa [19]): Active
